An excerpt weighted towards active compounds, which were near 2.1% of everything screened.
E coli RNAP = blocks E. coli RNA polymerase transcription | inhibition, %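 (tested at 10 µM)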 | hit rate 0.2% among 62,000 | P0A8V2 | fluorescence transcription assay | AID 559; in the data active = inhibition above about 20%
MT1-MMP txn act = MT1-MMP promoter transcription activation; activation factor at 10 µM; hit rate 0.16% among 86,000; HT1080 MT1-MMP promoter luciferase reporter, luminescence, overnight; stronger effect = higher value;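 active = activation factor of at least 2 for MT1-MMP transcription at 10 µM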
SF1 activator = activators of human nuclear receptor SF-1 | hit rate 1.9% among 65,000 | CHO-K1 Gal4-SF-1 LBD luciferase reporter; % increase over DMSO SF-1-specific signal | AID 522 | activation, % at 10 µM;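 active = activation above the mean activation of all tested compounds plus 3 SD, cut at about 50% in these data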
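Test system: CHO-K1 cells co-transfected with Gal4 DBD–human SF-1 LBD, 5xGal4 luciferase reporter. Quantity: 4,000 cells per well. Compound: 10 µM only. Incubation: compound added 1 h post-seeding, 20 h exposure at 37 °C, 5% CO2. Detection: SteadyLite luciferase luminescence. Replication: one test per compound.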
TNAP act mid DEA = human TNAP activation, intermediate phosphate acceptor; P05186; purified TNAP, CDP-star luminescence, 100 mM DEA, 30 min; stronger effect = higher value; scale: 0 levamisole-inhibited, 1 vehicle-only enzyme; activation factor at 20 µM; 64,000 tested, under 10 active;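 active = activation factor of at least 2 at 20 µM, relative to controls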
Target sequence (P05186 whole entry, looked up): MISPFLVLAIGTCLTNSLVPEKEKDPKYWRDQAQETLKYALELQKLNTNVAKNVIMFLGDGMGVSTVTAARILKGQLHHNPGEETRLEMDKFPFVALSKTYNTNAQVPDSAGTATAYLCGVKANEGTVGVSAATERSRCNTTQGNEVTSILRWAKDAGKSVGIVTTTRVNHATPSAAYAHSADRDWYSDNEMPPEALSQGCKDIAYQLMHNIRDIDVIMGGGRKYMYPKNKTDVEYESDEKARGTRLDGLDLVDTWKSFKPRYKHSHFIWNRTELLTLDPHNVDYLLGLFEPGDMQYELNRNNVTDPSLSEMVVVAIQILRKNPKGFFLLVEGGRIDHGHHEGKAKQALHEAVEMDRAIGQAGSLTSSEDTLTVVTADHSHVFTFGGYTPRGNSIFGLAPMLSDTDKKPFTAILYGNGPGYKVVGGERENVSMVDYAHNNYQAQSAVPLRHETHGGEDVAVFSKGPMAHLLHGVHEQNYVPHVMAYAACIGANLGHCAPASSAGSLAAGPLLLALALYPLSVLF
RORa activator = RORA (human) activation; AID 560; hit rate 1.5% among 65,000; CHO-K1 Gal4-RORA LBD luciferase reporter, luminescence; percent increase over mock-subtracted basal signal; activation, % at 10 µM;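 active = activation above the mean of all tested compounds plus 3 SD, cut at about 49% in these data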
Each line names hits and unclear results; the compound was inactive in the other large screens.

Cc1cc(C(=O)Nc2sc(C)c(-c3ccc(F)cc3)c2C(N)=O)no1	SF1 activator 84.9
CN(C)/C=C1\C(=O)Nc2ccccc21	none (no result: E coli RNAP, SF1 activator, TNAP act mid DEA, RORa activator)
CCOC(=O)N1CCC(NS(=O)(=O)c2cc(Br)cc3c2N(C(=O)CC)CC3)CC1	none
COC(=O)c1ccc(C(NC(=O)OCc2ccccc2)/C(F)=C/[C@@H](C)C(=O)NCc2nn(-c3ccccc3)nc2C)cc1 (stereo partly specified)	none (no result: E coli RNAP, SF1 activator, TNAP act mid DEA, RORa activator)
Oc1ccccc1-c1cc(-c2ccc3c(c2)OCCO3)n[nH]1	RORa activator 55
Cn1cccc1C(=O)OCc1csc(-c2ccccc2)n1	RORa activator 59.1
CCOc1ccc(C2C(C(=O)c3ccco3)=C(O)C(=O)N2Cc2cccnc2)cc1OC (stereo unspecified)	none
C/C(=N\O)c1ccc2c3c([nH]c2c1)CCCC3	SF1 activator 64.1, RORa activator 54.1
O=C(Cc1csc(N2CCOCC2)n1)N/N=C/c1ccc(F)cc1	none (no result: E coli RNAP, SF1 activator, TNAP act mid DEA, RORa activator)
O=P1(Nn2cnnc2)C=C(c2ccccc2)OC(c2ccccc2)=C1	none (no result: MT1-MMP txn act)
CCn1nccc1C(=O)Nc1ccc(Cl)cc1Cl	SF1 activator 67
Cc1ccc(NC(=O)c2cc(N(C)C)ccc2[P+](=O)O)cc1	RORa activator 69
O=C(Oc1nsnc1N1CCOCC1)N1CCCCC1	none (no result: E coli RNAP, TNAP act mid DEA)
Cc1cccc2[nH]c(-c3ccc(NC(=O)c4ccco4)cc3)nc12	SF1 activator 74
CCCc1cc(C(=O)NC2CCCCC2)no1	SF1 activator 54.1
COc1cccc2c(=O)c(C(=O)NCc3cccs3)c[nH]c12	SF1 activator 119.2
Cc1ccnc(SCCn2c(Br)nc3c2c(=O)n(C)c(=O)n3C)n1	none
Nc1nnc(-c2cc3ccccc3oc2=O)s1	SF1 activator 55
O=C(NCCC1=CCCCC1)c1cnc2n(c1=O)CCS2	SF1 activator 51 (no result: E coli RNAP, TNAP act mid DEA)
Cc1cccc(NC(=O)c2cnc3n(c2=O)CCS3)c1	RORa activator 76 (no result: E coli RNAP, TNAP act mid DEA)
Cc1occc1C(=O)Nc1sc2c(c1C(N)=O)CCCCC2	SF1 activator 58
O=C(Nc1ccc2nc(-c3ccccc3)[nH]c2c1)c1ccco1	none (no result: E coli RNAP, SF1 activator, TNAP act mid DEA, RORa activator)
CC(=O)N1C2(C=CC1(C)C(=O)NCCN1CCOCC1)CCCCC2 (stereo unspecified)	none (no result: E coli RNAP, SF1 activator, TNAP act mid DEA, RORa activator)
O=C(Nc1cccc(Cl)c1)c1ccc2c(=O)n3c(nc2c1)CCCCC3	SF1 activator 59
O=c1c2c3c(sc2nc2n1CCCC2)CCCCC3	none (no result: E coli RNAP, SF1 activator, TNAP act mid DEA, RORa activator)
Cc1ccc2c(c1)C(N1CCCC1=O)CC(c1ccco1)N2 (stereo unspecified)	SF1 activator 57.7, RORa activator 52.2
Cc1ccccc1Nc1nc(N)nc(COC(=O)c2cccn2C)n1	SF1 activator 65.5, RORa activator 60.3
CCCc1noc(-c2ccc(-c3ccccc3)cc2)n1	SF1 activator 55, RORa activator 57
C=C(C)CSc1nncn1/N=C/c1ccc(OC)cc1	SF1 activator 55, RORa activator 49
CC(C)(C)n1ncc2c(=O)n(CC(=O)Nc3ccc4c(c3)OCO4)cnc21	none
Cc1ccc(NC(=O)c2c(C)nc(Nc3nc4ccccc4o3)nc2C)cc1	none
COc1ccc(NC(=O)Nc2ccc3nccnc3c2)cc1	SF1 activator 51, RORa activator 57
CCOC(=O)N1CCN(C(=O)CSCC(=O)Nc2nc(-c3ccc4c(c3)OCO4)cs2)CC1	none
Fc1cnc(N2CCOCC2)nc1N1CCc2ccccc21	SF1 activator 55.4
N#Cc1c(/N=C/c2cccs2)sc2c1CCC2	none
NC(=O)c1oc2ccccc2c1NC(=O)c1ccc(F)cc1	none
Cc1ccc2nc3c(cc(C(N)=S)c(=N)n3CCCOC(C)C)c(=O)n2c1	none
CC(C)(C)n1ncc2c(=O)n(CC(=O)NCCc3ccccc3)cnc21	none
Cc1nc(-c2ccc(C(=O)O)cc2)cs1	none
COc1ccc2oc(=O)c(-c3nc(C)cs3)cc2c1	SF1 activator 54.1
NC(=O)c1oc2ccccc2c1NC(=O)c1nc2ccccc2s1	SF1 activator 64, RORa activator 83
Cc1cc(CN2CCN(CCC#N)CC2)c(O)c(C2(C)CCCCC2)c1	none
Nc1c(C(=O)NCc2ccco2)nnn1-c1ccccc1	SF1 activator 55
c1ccc(CNc2ncnc3c2ncn3C2CCCCO2)cc1 (stereo unspecified)	SF1 activator 60, RORa activator 68
COc1ccc(C(=O)c2c[nH]c3ccccc23)cc1	none (no result: E coli RNAP, MT1-MMP txn act, SF1 activator, RORa activator)
CN(C)c1nc(N)nc(-c2nc3ccccc3s2)n1	SF1 activator 54.4
Cn1c(C(=O)N2CCc3ccccc3C2)cc2oc3ccccc3c21	SF1 activator 57
Cc1ccc(C2CC(c3ccco3)n3ncnc3N2)cc1 (stereo unspecified)	none (no result: SF1 activator, RORa activator)
Nc1nc(-c2ccccc2)cc(-c2ccccc2O)n1	RORa activator 49.2
